Shown are actives, neighbours in structure and some others; about 3.5% of the full set was active somewhere.
RGS4 block = human RGS4 inhibition | P49798 | HEK293 M3R/RGS4 inducible, Fluo-4 calcium flux; active compounds read high; triggered by carbachol at its EC20 | B-score at 10 µM | 310,000 compounds, 0.45% hits;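 active = B-score, a plate-corrected calcium signal, over three deviations above library mean, with baseline fluorescence within five deviations of library mean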;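 note: RGS4 expression induced by doxycycline in cells with stable M3 receptor; B-score is computed from the integrated fluorescence ratio over baseline after carbachol; higher B-score means a larger calcium signal and so more RGS4 inhibition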
Target sequence (P49798 whole entry, looked up): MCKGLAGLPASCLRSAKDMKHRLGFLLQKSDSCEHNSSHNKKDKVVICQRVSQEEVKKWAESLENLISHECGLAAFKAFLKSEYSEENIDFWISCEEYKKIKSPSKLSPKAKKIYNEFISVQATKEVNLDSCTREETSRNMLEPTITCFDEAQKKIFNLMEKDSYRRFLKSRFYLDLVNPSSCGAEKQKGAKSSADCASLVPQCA
MrgX1 antagonist = blocks BAM8-22 activation of human MrgX1 receptor | MRGX1-HEK293 calcium flux, Fluo-4, BAM8-22 antagonism; active compounds read low | 310,000 compounds, 1.3% hits | B-score at 10 µM;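 active = calcium-response B-score plate-corrected more than 3 library SD below zero, starting fluorescence within 5 deviations, no agonist response on first addition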;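 note: peak minus trough fluorescence over baseline after final BAM8-22 challenge near maximal dose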
Target sequence (Q96LB2 whole entry, looked up): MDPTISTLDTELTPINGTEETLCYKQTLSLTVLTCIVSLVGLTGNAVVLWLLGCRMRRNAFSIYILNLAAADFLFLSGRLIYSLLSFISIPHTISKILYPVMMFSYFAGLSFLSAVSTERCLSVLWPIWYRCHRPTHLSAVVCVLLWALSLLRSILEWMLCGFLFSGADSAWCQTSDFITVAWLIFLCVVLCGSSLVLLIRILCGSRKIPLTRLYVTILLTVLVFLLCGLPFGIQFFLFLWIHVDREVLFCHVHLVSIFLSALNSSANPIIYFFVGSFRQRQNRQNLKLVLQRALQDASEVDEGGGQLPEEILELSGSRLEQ
MrgX1 allo act = human MrgX1 positive allosteric modulation, primary screen. Q96LB2. MrgX1-HEK293, Fluo-4 calcium flux, FDSS; active compounds read high. B-score at 10 µM. 310,000 compounds, 0.63% hits;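 active = plate-corrected calcium response at least 3 library SD above typical, normal starting fluorescence, not activating the receptor alone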;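 note: compound read alongside a low EC10 to EC30 dose of BAM8-22 agonist; peak minus trough fluorescence over baseline measured at the second addition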
MrgX1 ag = agonists of human MrgX1 receptor; MrgX1-HEK293 cells, Fluo-4 calcium fluorescence, agonist mode; active compounds read high; B-score at 10 µM; 310,000 compounds, 0.44% hits; AID 588627;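 active = calcium response B-score plate-corrected fluorescence ratio at least 3 library SD, with starting fluorescence B-score inside 5 SD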
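System: HEK293 cells stably expressing human MrgX1 receptor; Dosing: test compound in the initial addition of three; Schedule: overnight plating, then 30 min 37 °C plus 30 min room-temperature dye loading; Detection: kinetic calcium dye fluorescence, Fluo-4 NW; Controls: per-plate positive and negative controls for Z′ factor.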
RGS4 act = potentiators or activators of RGS4; HEK293 M3R/inducible RGS4, carbachol calcium flux Fluo4; active compounds read low; B-score at 10 µM; 310,000 compounds, 0.92% hits; AID 463111;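 active = B-score of the integrated calcium signal more than 4 SD below the library mean, with starting fluorescence not abnormally high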;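 note: negative B-score means reduced calcium response which marks RGS4 activation or potentiation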
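test system = HEK293 cells with stable M3R and inducible RGS4 | schedule = recording 10 s baseline at 1 Hz, 100 s post-agonist | technique = Fluo4-AM (2 µM) calcium-flux fluorescence, kinetic read | measure = Agonist-evoked peak-minus-minimum fluorescence over baseline, integrated ratio, B score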
MrgX1 allo conf = confirmation of human MrgX1 receptor positive allosteric modulators; shares compounds with MrgX1 allo act; MrgX1-HEK293, Fluo-4 calcium fluorescence, FDSS; activation (ratio percentage), % at 10 µM; 1,200 compounds, 13% hits; AID 602413;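 active = ratio at least 3 SD above the weak peptide control, stable starting fluorescence, no direct agonism earlier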;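 note: compound followed by low BAM8-22 agonist challenge near EC20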
HEK293 Ca flux = MrgX1 antagonist counter-screen hit in parental HEK293 cells; Fluo-4 calcium fluorescence, FDSS; fluorescence ratio F(max-min)/F0 at 10 µM; shares compounds with MrgX1 antagonist; AID 624111; 4,000 compounds, 2% hits;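 active = duplicate-averaged calcium fluorescence ratio at least three times the standard deviation of buffer wells, a nonspecific response in parental cells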
HEK293 Ca counter = MrgX1 allosteric activator counter-screen hit in parental HEK293 cells | shares compounds with MrgX1 antagonist | fluorescence ratio F(max-min)/F0 at 10 µM | parental HEK293 calcium flux, Fluo-4 fluorescence ratio; active compounds read high | AID 624114 | 4,000 compounds, 0.4% hits;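 active = calcium fluorescence ratio, averaged over duplicates, at least 3 SD of the buffer-well ratio, meaning a nonspecific response in receptor-free cells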;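 note: untransfected parental HEK293 lacking MrgX1 used as counterscreen for MrgX1 allosteric activators; fluorescence change taken during the second addition on a kinetic imager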
HEK293 Ca cntr2 = activity in parental HEK293 cells lacking MrgX1 receptor. 4,000 compounds, 8.7% hits. Fluo-4 calcium fluorescence (FDSS); active compounds read high. shares compounds with MrgX1 antagonist. AID 624115. fluorescence ratio F(max-min)/F0 at 10 µM;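 active = calcium fluorescence ratio at least three times the spread of buffer wells, meaning a non-specific response in parental cells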
Large screens that a line does not name were inactive (follow-up assays come after a bar, where shown).

CCOc1ccc(/C=C2\SC(=S)NC2=O)cc1OC	none
CN1CCN(C(=S)C(=O)Nc2ccc(Br)cc2)CC1	MrgX1 allo act 11 | MrgX1 allo conf inactive | HEK293 Ca flux inactive | HEK293 Ca counter inactive | HEK293 Ca cntr2 inactive
Cc1c(C(C)(C)C)c(C=S)n2ccccc12	MrgX1 allo act 8.5 | MrgX1 allo conf inactive | HEK293 Ca flux inactive | HEK293 Ca counter inactive | HEK293 Ca cntr2 inactive
COc1c(Cl)cc(Cl)cc1CNc1ccc(S(N)(=O)=O)cc1	none
COc1cc(NC(=O)c2cc(OC)c(OC)c(OC)c2)cc(-n2cnnn2)c1	none
Cc1cccc(CCNC(=O)C2CCN(S(=O)(=O)c3ccccc3)CC2)c1	MrgX1 allo act 10.6 | MrgX1 allo conf inactive | HEK293 Ca flux inactive | HEK293 Ca counter inactive | HEK293 Ca cntr2 inactive
Cc1nn(C)c(Nc2ccc(Br)cc2)c1Br	MrgX1 allo act 8.2 | MrgX1 allo conf inactive | HEK293 Ca flux inactive | HEK293 Ca counter inactive | HEK293 Ca cntr2 inactive
CC(C)(C)Nc1ncnc2c1cnn2-c1ccccc1	MrgX1 allo act 7.72 | MrgX1 allo conf inactive | HEK293 Ca flux inactive | HEK293 Ca counter inactive | HEK293 Ca cntr2 inactive
CCC(C(=O)NCCCN1CCN(C)CC1)n1nc(C)n2c(cc3occc32)c1=O (stereo unspecified)	none
Cc1ccc(-c2csc(N=C(N)N)n2)cc1	MrgX1 allo act 7 | MrgX1 allo conf inactive | HEK293 Ca flux inactive | HEK293 Ca counter inactive | HEK293 Ca cntr2 inactive
COc1ccc(C2(C#N)CCC(=O)N2c2ccccc2)cc1 (stereo unspecified)	none
COc1cccc(CNC(=O)COc2ccc(C(=O)c3ccccc3)cc2)c1	none
COc1ccc(S(=O)(=O)n2nc(OC(C)=O)cc2N(C(C)=O)C(C)=O)cc1	MrgX1 allo act 13 | MrgX1 allo conf inactive | HEK293 Ca flux inactive | HEK293 Ca counter inactive | HEK293 Ca cntr2 inactive
Cc1ccc(C(=O)N/N=C\c2ccc(OC(=O)c3cccc(F)c3)cc2)cn1	none
COC(=O)c1ccc([N+](=O)[O-])cc1N1C(=O)C2C3CCC(C3)C2C1=O (stereo unspecified)	none
COCCNc1ccc(N2C(=O)CCCC2=O)cc1[N+](=O)[O-]	none
Cc1csc(NC(=O)c2cncc(Br)c2)n1	MrgX1 allo act 15 | MrgX1 allo conf inactive | HEK293 Ca flux inactive | HEK293 Ca counter inactive | HEK293 Ca cntr2 inactive
Cc1ccc(-c2nc3ccccc3[nH]2)cc1NC(=O)c1ccc2c(c1)OCO2	none
CCOC(=O)c1cnc(-n2nc(C)cc2C)nc1Nc1ccc(OC)cc1	none
COC(=O)CCN1CCc2cc(N=Nc3ccc([N+](=O)[O-])cc3)ccc21	none
COc1cccc(CN2CC(C(=O)N(C)Cc3nc4ccc(F)cc4[nH]3)CCC2=O)c1 (stereo unspecified)	MrgX1 allo act 7 | MrgX1 allo conf inactive | HEK293 Ca flux inactive | HEK293 Ca counter inactive | HEK293 Ca cntr2 inactive
O=C(Cn1cc2c(n1)CCCCC2)Nc1ccccc1Cl	MrgX1 allo act 8 | MrgX1 allo conf inactive | HEK293 Ca flux inactive | HEK293 Ca counter inactive | HEK293 Ca cntr2 inactive
CC(=O)c1ccc(NC(=O)C(Cc2ccccc2)NC(=O)c2ccco2)cc1 (stereo unspecified)	MrgX1 allo act 8.9 | MrgX1 allo conf inactive | HEK293 Ca flux inactive | HEK293 Ca counter inactive | HEK293 Ca cntr2 inactive
CC(=O)c1c(C)[nH]c(C(=O)OCCOc2ccccc2)c1C	none
CNS(=O)(=O)c1cc(Nc2ncnc3sccc23)ccc1C	none
CC(=O)Nc1ccc(NC(=O)c2c(C)c(-c3ccccc3)nc3ccccc23)cc1	none
Nc1ccccc1C(=O)NC12CC3CC(CC(C3)C1)C2	MrgX1 allo act 10 | MrgX1 allo conf inactive | HEK293 Ca flux inactive | HEK293 Ca counter inactive | HEK293 Ca cntr2 inactive
